# TAG inh: reduces triacylglycerol accumulation in H9c2 cells. Nile Red lipid (TAG) fluorescence; cells loaded with 200 µM oleic acid. inhibition, % at 12.5 µM. 230,000 tested, 0.66% active. AID 651582;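 active means pattern-corrected inhibition of lipid staining of at least 50% with the nuclear-stain viability signal not falling by more than 50%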;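 further: 0% = DMSO wells and 100% = triacsin C control wells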
# APJ agonist: activates the human apelin receptor APJ. P35414. CHO-K1 APJ PathHunter beta-arrestin, luminescence; 0% DMSO wells, 100% apelin. activation, % at 20 µM. 330,000 tested, 0.11% active. AID 2520;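 active means activation more than six SD over the plate average, tested at 20 µM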;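 further: 0% = DMSO alone and 100% = apelin-13 at 10 nM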
# Target sequence (P35414 whole entry, looked up): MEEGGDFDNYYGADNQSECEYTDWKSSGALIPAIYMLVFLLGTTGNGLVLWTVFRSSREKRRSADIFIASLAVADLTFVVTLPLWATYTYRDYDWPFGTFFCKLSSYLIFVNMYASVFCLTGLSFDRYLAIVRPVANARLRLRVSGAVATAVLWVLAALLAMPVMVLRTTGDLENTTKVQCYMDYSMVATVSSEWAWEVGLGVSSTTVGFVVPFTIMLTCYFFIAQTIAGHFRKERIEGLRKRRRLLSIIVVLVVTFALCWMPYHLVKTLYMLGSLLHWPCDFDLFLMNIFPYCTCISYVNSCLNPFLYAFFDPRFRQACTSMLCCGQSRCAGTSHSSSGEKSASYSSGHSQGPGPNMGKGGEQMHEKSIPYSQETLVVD
#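 assay system = CHO-K1 APJ beta-arrestin complementation cell line | input = cell density 1000 per well | dosing = compound 20 µM once, DMSO 1% | timing = compound 90 min 25 °C, reagent 1 h | measured by = luminescence from split beta-galactosidase complementation, Galacton Star/Emerald II substrate | read-out basis = APJ agonist activity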
# APJ antag: APJ receptor antagonism; CHO-K1 APJ beta-arrestin complementation, luminescence; inhibition, % at 20 µM; 330,000 tested, 0.32% active;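 active means inhibition above about 40% at 20 µM, limit read from the data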;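 further: cells challenged with 10 nM apelin-13 agonist together with compound; plate controls were apelin-13 plus DMSO wells for no effect and DMSO wells lacking apelin-13 for full effect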
# EBI2 antag: blocks human EBI2 receptor beta-arrestin signaling | EBI2 beta-arrestin recruitment, luminescence, 7a,25-OHC stimulated | inhibition, % at 5 µM | 360,000 tested, 0.81% active | P32249; in the data active means inhibition above about 38%;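 further: enzyme fragment complementation signal reports receptor beta-arrestin coupling in cells; 0% = agonist plus DMSO wells and 100% = wells without agonist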
# CCR6 antag: CCR6 (human) receptor antagonism. P51684. CHO-K1 CCR6 PathHunter beta-arrestin, luminescence, CCL20-stimulated. inhibition, % at 20 µM. 340,000 tested, 0.49% active;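 active means compounds whose inhibition of the agonist-driven luminescence signal at 20 µM reaches about 50%, limit read from the data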;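 further: cells stimulated with CCL20 at 14 nM final; plate controls were DMSO with CCL20 for no effect and DMSO without agonist for full effect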
# CXCR6 block: inhibitors of human CXCR6 receptor; O00574; CHO-K1 PathHunter CXCR6 beta-arrestin, luminescence; inhibition, % at 20 µM; 360,000 tested, 0.36% active; AID 602244; in the data active means inhibition above about 34%, passing the limit was not always enough;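 further: antagonist mode with CXCL16 agonist at 10 nM final; 0% = 10 nM CXCL16 with DMSO and 100% = unstimulated wells without agonist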
# EBI2 conf: EBI2 (human) antagonism, single concentration confirmation | EBI2 beta-arrestin luminescence, 7a,25-OHC antagonism | AID 651997 | 2,400 tested, 29% active | shares compounds with EBI2 antag | inhibition, % at 5 µM;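 active means inhibition of at least 50%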
# EBI2 agonist: activates EBI2, counter-screen for EBI2 antagonists; 2,400 tested, under 10 active; shares compounds with EBI2 antag; EBI2-expressing cells, agonist mode, luminescence, 60 min; 0% vehicle, 100% 7α,25-dihydroxycholesterol control; activation, % at 5 µM;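 active means activation of at least 50%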
# bGal counter: beta-galactosidase inhibition counter-screen. inhibition, % at 5 µM. purified beta-galactosidase, luminescent Galacton Star, 15 min. shares compounds with EBI2 antag. 2,400 tested, 1% active;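 active means replicate-average signal at least 3 plate SD below neutral wells, shown as high inhibition, flagging enzyme-inhibiting false positives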;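 further: 0% = DMSO wells with enzyme and 100% = wells lacking enzyme; higher means stronger loss of beta-gal luminescence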
# Active calls of the source: *; nt = not tested or not shown; ! = a repeat was not active. This is a sample that favours compounds with a hit; in the whole collection about 1.9% have one here.
SMILES,TAG inh,APJ agonist,APJ antag,EBI2 antag,CCR6 antag,CXCR6 block,EBI2 conf,EBI2 agonist,bGal counter
CN(C)c1ccnc2sc3c(SCc4ccc(Cl)cc4)ncnc3c12,5,-3,13,54*,-14,-1,21,-1,-7
Cc1cc(C)cc(NC(=O)Nc2ccc3c(c2)N(C)C(=O)CS3)c1,1,1,2,38*,-21,-12,48,-1,-19
O=C1NC(Cc2ccccc2)c2nc3ccc(Cl)cc3c(=O)n2-c2ccccc21 (centres undefined),nt,-4,11,nt,nt,nt,nt,nt,nt
Cc1c(C(=O)OCC(C)C)[nH]c2c1C(=O)CC(c1ccco1)C2 (centres undefined),nt,-2,9,-2,11,-5,nt,nt,nt
O=C(/C=C/c1ccc([N+](=O)[O-])cc1)N1CCN(S(=O)(=O)c2cccs2)CC1,-10,1,-34,93*,-11,-1,63*,1,3
COc1ccc(/C=N/NC(=O)Nc2cccc3nsnc23)c(OC)c1,-10,1,-1,53*,-2,-6,28,1,5
C=C(C)Cn1c(=O)c2c(nc3n2CCCN3CCc2ccccc2)n(C)c1=O,nt,-1,-7,0,20,3,nt,nt,nt
CCOC(=O)C1=C(COC(=O)c2ccc(Br)c(S(=O)(=O)N3CCOCC3)c2)NC(=O)NC1C (centres undefined),-3,nt,nt,-10,15,2,nt,nt,nt
COc1cccc(C=Nc2cc(C(C)C)c(O)cc2C)c1O,105,nt,nt,-9,-9,-14,nt,nt,nt
CCCCn1nnnc1C(c1ccccc1OC(F)(F)F)N1CCN(C/C=C/c2ccccc2)CC1 (centres undefined),nt,nt,nt,68*,nt,19,58*,0,8
COCCNc1nc(Oc2ccc(NC(C)=O)cc2)c2sc(-c3ccccc3)cc2n1,26,nt,nt,30,nt,3,nt,nt,nt
CCCCNc1c(-c2ccc(SC3CCCCC3)c(OC)c2)nc2ccc(C)cn12,10,-1,6,52*,14,-1,55*!,3,3
COc1cccc(Oc2cnc(N)nc2-c2ccc(OC)cc2O)c1,20,-10,-7,52*,-14,0,48,3,6
O=C(Cn1sc2ccccc2c1=O)Nc1ccccc1,32,nt,nt,-1,nt,-5,nt,nt,nt
O=C(/C=C/c1ccccc1)N1CCN(CC(O)COc2ccccc2)CC1 (centres undefined),1,-5,3,82*,3,7,54*,-2,-10
CCOc1ccc(N=Cc2ccccc2O)cc1,-5,nt,nt,-10,5,2,nt,nt,nt
CCCC(=O)N1CCCC1(C)C(=O)Nc1ccc2nc(C)ccc2c1 (centres undefined),10,nt,nt,1,nt,-9,nt,nt,nt
COc1ccc(/C=C/C(=O)c2ccc(C)c([N+](=O)[O-])c2)cc1O,-3,-2,-3,-12,39,10,nt,nt,nt
CC(=O)NCCNc1nc2cc(-c3ccsc3)sc2c(=O)n1C,9,nt,nt,1,nt,-3,nt,nt,nt
Nc1nc(Cl)cc(N2CCCC2)n1,-2,-1,-6,-5,-4,-5,nt,nt,nt
CCOc1cc(CN2CCC(n3nccc3NC(=O)C3CC3)CC2)ccc1O,nt,-1,26,-1,3,-5,nt,nt,nt
O=C(NNC(=O)c1csc(N2CCOCC2)n1)c1ccc(Cl)nc1,3,-3,-41,-8,5,3,nt,nt,nt
Cc1cc(C)cc(N2CC(C)Cn3c2nc2c3c(=O)[nH]c(=O)n2C)c1 (centres undefined),nt,-4,23,-1,-1,3,nt,nt,nt
CC(C)c1ccc(/C=C/C(=O)N2CCCCCC2)cc1,2,-4,0,36,12,3,nt,nt,nt
O=C1C=C(c2cc(C(F)(F)F)cc(C(F)(F)F)c2)C[C@@H](c2ccc(Cl)cc2)C1,-12,-1,11,60*,5,6,37,-1,-15
SMILES,TAG inh,APJ agonist,APJ antag,EBI2 antag,CCR6 antag,CXCR6 block,EBI2 conf,EBI2 agonist,bGal counter
Cc1cc(C)cc(CN2C(=O)NC3(CCCCCC3)C2=O)c1,nt,-2,12,-2,22,4,nt,nt,nt
COc1ccc(C(=O)C2CCN(C(=O)Nc3ccc(C)cc3)CC2)cc1,nt,-3,5,49*,-5,-8,15,1,3
COc1cccc(C(NC(C)=O)c2nc(-c3cccc(F)c3)cs2)c1 (centres undefined),-4,nt,nt,3,nt,-4,nt,nt,nt
Cc1nc2c(sc(=S)n2Cc2ccco2)c(=O)n1CC(=O)Nc1cc(F)ccc1F,nt,1,19,11,12,1,nt,nt,nt
N#Cc1ccc(C(=O)N2CCCC(c3cc(C(=O)NCc4cccnc4)no3)C2)cc1 (centres undefined),-27,nt,nt,-4,nt,3,nt,nt,nt
CSc1cccc(NC(=O)/C=C/c2ccc(Cl)cc2)c1,2,-3,-24,59*,17,-8,68*,2,-2
NC(Cc1ccc(C(F)(F)F)cc1)c1csc(NC(=O)Nc2ccccc2)n1 (centres undefined),28,nt,nt,-20,nt,-11,nt,nt,nt
COc1ccc(-c2nc(N)ncc2Oc2ccccc2Br)c(O)c1,10,0,-3,62*,10,-1,23,0,4
COc1ccc(C(C)=O)cc1COC(=O)C1CCN(C(=O)c2ccc(Cl)cc2)CC1,-5,-4,0,77*,14,-1,39,1,9
CSc1ccc(C(=O)/C=C/c2ccc(N)cc2)cc1,1,-2,1,10,2,7,nt,nt,nt
Cc1nn(-c2ccccc2)c(=O)c2ccccc12,7,-1,10,-9,12,2,nt,nt,nt
CC(C)c1cccc(C2=CC(=O)C[C@H](c3ccc(F)cc3)C2)c1,nt,-5,1,18,20,2,nt,nt,nt
CCOC(=O)N1CCN(C(=O)c2ccc3[nH]c(C)c(C)c3c2)CC1,2,0,4,35,2,6,nt,nt,nt
COc1ccc(OCC(=O)N2CCN(C(=O)Cc3ccccc3)CC2)cc1,nt,-2,5,76*,9,1,49,1,5

# Assay outcomes from PubChem.
